Measurements taken from ChEMBL document CHEMBL2177098, “Synthesis and evaluation of novel ¹⁸F labeled 2-pyridinylbenzoxazole and 2-pyridinylbenzothiazole derivatives as ligands for positron emission tomography (PET) imaging of β-amyloid plaques” (J Med Chem, 2012).
Calls of active or inactive are those of the source. No cut-off for these calls is given here.

Key:
Mus musculus [1] = species: Mus musculus; assay: Binding affinity to amyloid beta plaques in transgenic C57BL6 mouse cortex expressing APP Swedish mutant/PSEN1 at 370 KBq/100 ul after 1 hr by thioflavinS-staining method; conditions: tested as the 18F-labelled form
Method in brief: (§1)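 Paraffin brain sections from 12-month-old Tg mice (C57BL6, APPswe/PSEN1) and age-matched controls, deparaffinized through xylene and graded ethanol, then PBS (0.2 M, pH 7.4) 30 min. Incubated with 18F tracer (370 KBq per 100 μL) 1 h at room temperature, washed in 40% EtOH, rinsed in water, then phosphor plate exposure 2 h. The same sections were afterwards stained with 0.125% thioflavin S in 10% EtOH for 3 min and washed in 40% EtOH.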

Mus musculus [2] = species: Mus musculus; assay: Binding affinity to amyloid beta plaques in transgenic C57BL6 mouse hippocampus expressing APP Swedish mutant/PSEN1 at 370 KBq/100 ul after 1 hr by autoradiographic analysis; format: tissue-based; conditions: tested as the 18F-labelled form; method in brief: as §1
Mus musculus [3] = species: Mus musculus; assay: Binding affinity to amyloid beta plaques in transgenic C57BL6 mouse cortex expressing APP Swedish mutant/PSEN1 at 370 KBq/100 ul after 1 hr by autoradiographic analysis; conditions: tested as the 18F-labelled form; method in brief: as §1
[4] = Displacement of [125I]-IMPY from amyloid beta (1 to 42) fibrils after 2 hrs by gamma-counting analysis
Method in brief: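 Competition binding with aggregated Aβ1-42 fibrils and [125I]IMPY (60000−100000 cpm/100 μL) in 0.05% BSA (1 mL total); inhibitors 10⁻⁴−10^−8.5 M in ethanol. Incubated 37 °C for 2 h, then GF/B vacuum filtration with PBS (0.02 M, pH 7.4) washes and γ counting. Three repeats; IC50 converted to Ki by Cheng−Prusoff.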

Mus musculus [5] = species: Mus musculus; assay: Binding affinity to amyloid beta plaques in transgenic C57BL6 mouse hippocampus expressing APP Swedish mutant/PSEN1 at 370 KBq/100 ul after 1 hr by thioflavinS-staining method; format: tissue-based; conditions: tested as the 18F-labelled form; method in brief: as §1

Row | Activity (Mus musculus [1]) | Activity (Mus musculus [2]) | Activity (Mus musculus [3]) | Ki [4] | Activity (Mus musculus [5]) | Compound
1 | Active | Active | Active | 9.9 nM | Active | CN(C)c1ccc(-c2nc3cc(OCCOCCOCCF)ccc3o2)cn1
2 | Active | Active | Active | 2.7 nM | Active | CN(C)c1ccc(-c2nc3cc(OCCF)ccc3o2)cn1
3 | Active | Active | Active | 5.8 nM | Active | CN(C)c1ccc(-c2nc3ccc(OCCOCCOCCF)cc3s2)cn1
4 |  |  |  | 29.7 nM |  | CNc1ccc(-c2nc3ccc(OCCOCCF)cc3s2)cn1
5 |  |  |  | 2.7 nM |  | CN(C)c1ccc(-c2nc3ccc(OCCF)cc3s2)cn1
